Converted amounts (≈) assume the structure as drawn.
Assays:
Format in all cases: functional
Streptococcus pneumoniae = assay: In vitro minimum inhibitory concentration against Streptococcus pneumoniae UC41
Proteus vulgaris = assay: In vitro minimum inhibitory concentration against Proteus vulgaris X 19 ATCC 881
Staphylococcus aureus = assay: In vitro minimum inhibitory concentration against Staphylococcus aureus Tour
Streptococcus pyogenes [1] = assay: Subcutaneously administration into mice infected with Streptococcus pyogenes C 203; conditions: sc
Procedure, shortened: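 Mice (five per treatment group, five groups) infected intraperitoneally with about 10⁵ cells of Strep. pyogenes C 203, about 100× the LD50. ED50 (mg/kg) was calculated from the percentage of mice surviving at each dose on day 7.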

Enterococcus faecalis = assay: In vitro minimum inhibitory concentration against Streptococcus faecalis ATCC 7080
Pseudomonas aeruginosa = assay: In vitro minimum inhibitory concentration against Pseudomonas aeruginosa ATCC 10145
Streptococcus pyogenes [2] = assay: In vitro minimum inhibitory concentration against Streptococcus pyogenes C 203
[3] = tested on: Staphylococcus epidermidis; assay: In vitro minimum inhibitory concentration against Staphylococcus epidermis ATCC 12228
Escherichia coli = assay: In vitro minimum inhibitory concentration against Escherichia coli SKF 12140
[4] = tested on: Staphylococcus haemolyticus; assay: In vitro minimum inhibitory concentration against Staphylococcus hemolyticus 602 cell line; conditions: strain 602

Structure (SMILES) | MIC (Streptococcus pneumoniae) [µg/mL] | MIC (Proteus vulgaris) [µg/mL] | MIC (Staphylococcus aureus) [µg/mL] | MIC (Enterococcus faecalis) [µg/mL] | MIC (Pseudomonas aeruginosa) [µg/mL] | MIC (Streptococcus pyogenes [2]) [µg/mL] | MIC [3] [µg/mL] | MIC (Escherichia coli) [µg/mL] | ED50 (Streptococcus pyogenes [1]) [mg/kg] | MIC [4] [µg/mL]
CCN(CC)CCCNC(=O)[C@H]1NC(=O)[C@H]2NC(=O)[C@H](NC(=O)[C@@H]3NC(=O)[C@H]4NC(=O)[C@@H](Cc5ccc(c(Cl)c5)Oc5cc3cc(c5O)Oc3ccc(cc3Cl)[C@H]2O)NC(=O)[C@H](N)c2ccc(O)c(c2)Oc2cc(O)cc4c2)c2ccc(O)c(c2)-c2c(O)cc(O)cc21 | 0.12 (≈ 0.0915 µM) | 32 (≈ 24.4 µM) | 0.12 (≈ 0.0915 µM) | 0.12 (≈ 0.0915 µM) | 32 (≈ 24.4 µM) | 0.06 (≈ 0.0458 µM) | 0.03 (≈ 0.0229 µM) | 8 (≈ 6.1 µM) | 0.18 | –
CN(C)CCCCNC(=O)[C@H]1NC(=O)[C@H]2NC(=O)[C@H](NC(=O)[C@@H]3NC(=O)[C@H]4NC(=O)[C@@H](Cc5ccc(c(Cl)c5)Oc5cc3cc(c5O)Oc3ccc(cc3Cl)[C@H]2O)NC(=O)[C@H](N)c2ccc(O)c(c2)Oc2cc(O)cc4c2)c2ccc(O)c(c2)-c2c(O)cc(O)cc21 | 0.12 (≈ 0.0925 µM) | 32 (≈ 24.7 µM) | 0.06 (≈ 0.0463 µM) | 0.12 (≈ 0.0925 µM) | 32 (≈ 24.7 µM) | 0.06 (≈ 0.0463 µM) | 0.06 (≈ 0.0463 µM) | 8 (≈ 6.17 µM) | 0.54 | 0.12 (≈ 0.0925 µM)
CCCCN(CCCC)CCCNC(=O)[C@H]1NC(=O)[C@H]2NC(=O)[C@H](NC(=O)[C@@H]3NC(=O)[C@H]4NC(=O)[C@@H](Cc5ccc(c(Cl)c5)Oc5cc3cc(c5O)Oc3ccc(cc3Cl)[C@H]2O)NC(=O)[C@H](N)c2ccc(O)c(c2)Oc2cc(O)cc4c2)c2ccc(O)c(c2)-c2c(O)cc(O)cc21 | 0.12 (≈ 0.0878 µM) | 32 (≈ 23.4 µM) | 0.12 (≈ 0.0878 µM) | 0.12 (≈ 0.0878 µM) | 64 (≈ 46.8 µM) | 0.06 (≈ 0.0439 µM) | 0.06 (≈ 0.0439 µM) | 8 (≈ 5.85 µM) | 0.72 | –
CCN1CCCC1CNC(=O)[C@H]1NC(=O)[C@H]2NC(=O)[C@H](NC(=O)[C@@H]3NC(=O)[C@H]4NC(=O)[C@@H](Cc5ccc(c(Cl)c5)Oc5cc3cc(c5O)Oc3ccc(cc3Cl)[C@H]2O)NC(=O)[C@H](N)c2ccc(O)c(c2)Oc2cc(O)cc4c2)c2ccc(O)c(c2)-c2c(O)cc(O)cc21 (some centres not stated) | 0.06 (≈ 0.0458 µM) | 32 (≈ 24.4 µM) | 0.06 (≈ 0.0458 µM) | 0.12 (≈ 0.0917 µM) | 64 (≈ 48.9 µM) | 0.06 (≈ 0.0458 µM) | 0.06 (≈ 0.0458 µM) | 4 (≈ 3.06 µM) | 1.25 | 0.12 (≈ 0.0917 µM)

Continued by falling MIC (Streptococcus pneumoniae), values first:

MIC (Streptococcus pneumoniae) [µg/mL] | MIC (Proteus vulgaris) [µg/mL] | MIC (Staphylococcus aureus) [µg/mL] | MIC (Enterococcus faecalis) [µg/mL] | MIC (Pseudomonas aeruginosa) [µg/mL] | MIC (Streptococcus pyogenes [2]) [µg/mL] | MIC [3] [µg/mL] | MIC (Escherichia coli) [µg/mL] | Structure (SMILES) | ED50 (Streptococcus pyogenes [1]) [mg/kg] | MIC [4] [µg/mL]
0.12 (≈ 0.0937 µM) | 64 (≈ 50 µM) | 0.06 (≈ 0.0468 µM) | 0.12 (≈ 0.0937 µM) | 32 (≈ 25 µM) | 0.12 (≈ 0.0937 µM) | 0.03 (≈ 0.0234 µM) | 16 (≈ 12.5 µM) | CN1CCN(C(=O)[C@H]2NC(=O)[C@H]3NC(=O)[C@H](NC(=O)[C@@H]4NC(=O)[C@H]5NC(=O)[C@@H](Cc6ccc(c(Cl)c6)Oc6cc4cc(c6O)Oc4ccc(cc4Cl)[C@H]3O)NC(=O)[C@H](N)c3ccc(O)c(c3)Oc3cc(O)cc5c3)c3ccc(O)c(c3)-c3c(O)cc(O)cc32)CC1 | 0.95 | –
0.12 (≈ 0.0946 µM) | 32 (≈ 25.2 µM) | 0.06 (≈ 0.0473 µM) | 0.12 (≈ 0.0946 µM) | 32 (≈ 25.2 µM) | 0.06 (≈ 0.0473 µM) | 0.06 (≈ 0.0473 µM) | 8 (≈ 6.3 µM) | NCCCCNC(=O)[C@H]1NC(=O)[C@H]2NC(=O)[C@H](NC(=O)[C@@H]3NC(=O)[C@H]4NC(=O)[C@@H](Cc5ccc(c(Cl)c5)Oc5cc3cc(c5O)Oc3ccc(cc3Cl)[C@H]2O)NC(=O)[C@H](N)c2ccc(O)c(c2)Oc2cc(O)cc4c2)c2ccc(O)c(c2)-c2c(O)cc(O)cc21 | 0.54 | 0.12 (≈ 0.0946 µM)
0.06 (≈ 0.0468 µM) | 64 (≈ 49.9 µM) | 0.06 (≈ 0.0468 µM) | 0.12 (≈ 0.0935 µM) | 64 (≈ 49.9 µM) | 0.06 (≈ 0.0468 µM) | 0.06 (≈ 0.0468 µM) | 8 (≈ 6.23 µM) | CN(C)CCN(C)C(=O)[C@H]1NC(=O)[C@H]2NC(=O)[C@H](NC(=O)[C@@H]3NC(=O)[C@H]4NC(=O)[C@@H](Cc5ccc(c(Cl)c5)Oc5cc3cc(c5O)Oc3ccc(cc3Cl)[C@H]2O)NC(=O)[C@H](N)c2ccc(O)c(c2)Oc2cc(O)cc4c2)c2ccc(O)c(c2)-c2c(O)cc(O)cc21 | 1.25 | 0.06 (≈ 0.0468 µM)

Reference: ChEMBL document CHEMBL1124366, “Synthesis and biological properties of N63-carboxamides of teicoplanin antibiotics. Structure-activity relationships” (J Med Chem, 1989)
